How the values were obtained:
Conditions in all cases: stereoisomer not certain
[1] = molecular target: T1, OR13C2 (Homo sapiens) (UniProt Q8NGS9)
T1 sequence (whole entry): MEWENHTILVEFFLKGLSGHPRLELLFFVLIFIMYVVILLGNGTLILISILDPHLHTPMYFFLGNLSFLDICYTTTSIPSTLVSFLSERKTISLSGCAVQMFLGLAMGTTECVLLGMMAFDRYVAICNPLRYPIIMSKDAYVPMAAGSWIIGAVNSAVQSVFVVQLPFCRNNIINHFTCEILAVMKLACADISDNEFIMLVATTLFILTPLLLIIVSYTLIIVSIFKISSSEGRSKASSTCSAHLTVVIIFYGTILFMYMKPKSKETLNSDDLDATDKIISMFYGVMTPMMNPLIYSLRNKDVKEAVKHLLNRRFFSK
In short: (§1)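 Each receptor–molecule pair is labelled responsive or non-responsive (inactive) according to whether the original authors judged the measured signal statistically different from baseline. The data were taken from the main text and supplementary material of published papers and checked for typos and inconsistencies. Assay methods differed by source, with transient luciferase assays in mammalian cell lines being common.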

[2] = molecular target: T2, OR13C3 (Homo sapiens) (UniProt Q8NGS6)
T2 sequence (whole entry): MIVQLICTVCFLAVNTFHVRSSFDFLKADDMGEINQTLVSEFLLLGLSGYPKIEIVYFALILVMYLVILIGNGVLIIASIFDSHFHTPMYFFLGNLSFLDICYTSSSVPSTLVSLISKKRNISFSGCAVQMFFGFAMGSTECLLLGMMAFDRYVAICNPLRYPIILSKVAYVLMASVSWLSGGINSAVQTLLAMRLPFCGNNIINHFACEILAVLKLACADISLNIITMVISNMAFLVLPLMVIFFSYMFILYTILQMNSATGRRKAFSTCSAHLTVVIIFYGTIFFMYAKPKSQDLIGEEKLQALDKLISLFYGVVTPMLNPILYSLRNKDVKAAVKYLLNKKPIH
In short: as §1

[3] = molecular target: T3, OR13C4 (Homo sapiens) (UniProt Q8NGS5)
T3 sequence (whole entry): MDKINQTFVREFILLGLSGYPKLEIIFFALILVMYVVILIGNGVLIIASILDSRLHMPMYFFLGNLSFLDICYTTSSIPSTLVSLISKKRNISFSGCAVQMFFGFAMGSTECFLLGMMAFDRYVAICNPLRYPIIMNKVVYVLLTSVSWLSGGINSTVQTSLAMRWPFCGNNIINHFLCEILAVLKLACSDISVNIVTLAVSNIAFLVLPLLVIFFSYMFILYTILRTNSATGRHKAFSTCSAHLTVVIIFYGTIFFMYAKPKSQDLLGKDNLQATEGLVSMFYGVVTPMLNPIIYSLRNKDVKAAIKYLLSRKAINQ
In short: as §1

[4] = molecular target: T4, OR13C5 (Homo sapiens) (UniProt Q8NGS8)
T4 sequence (whole entry): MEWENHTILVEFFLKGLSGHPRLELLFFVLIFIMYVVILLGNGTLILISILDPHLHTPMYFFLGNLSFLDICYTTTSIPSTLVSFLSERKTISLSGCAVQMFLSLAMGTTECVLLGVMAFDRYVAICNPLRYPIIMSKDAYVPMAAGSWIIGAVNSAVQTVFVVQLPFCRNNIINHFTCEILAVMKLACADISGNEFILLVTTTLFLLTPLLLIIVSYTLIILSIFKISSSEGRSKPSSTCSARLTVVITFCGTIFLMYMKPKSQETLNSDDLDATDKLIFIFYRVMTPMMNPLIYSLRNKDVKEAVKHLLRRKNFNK
In short: as §1

[5] = molecular target: T5, OR13C8 (Homo sapiens) (UniProt Q8NGS7)
T5 sequence (whole entry): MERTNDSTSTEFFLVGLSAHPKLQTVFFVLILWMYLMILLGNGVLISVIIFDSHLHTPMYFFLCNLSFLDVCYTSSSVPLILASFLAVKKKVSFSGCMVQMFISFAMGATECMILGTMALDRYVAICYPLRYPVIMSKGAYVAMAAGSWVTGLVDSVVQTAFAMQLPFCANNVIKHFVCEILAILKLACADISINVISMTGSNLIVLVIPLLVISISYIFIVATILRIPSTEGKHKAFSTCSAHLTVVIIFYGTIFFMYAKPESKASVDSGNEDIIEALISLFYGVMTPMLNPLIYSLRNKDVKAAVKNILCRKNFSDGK
In short: as §1

[6] = molecular target: T6, OR13C9 (Homo sapiens) (UniProt Q8NGT0)
T6 sequence (whole entry): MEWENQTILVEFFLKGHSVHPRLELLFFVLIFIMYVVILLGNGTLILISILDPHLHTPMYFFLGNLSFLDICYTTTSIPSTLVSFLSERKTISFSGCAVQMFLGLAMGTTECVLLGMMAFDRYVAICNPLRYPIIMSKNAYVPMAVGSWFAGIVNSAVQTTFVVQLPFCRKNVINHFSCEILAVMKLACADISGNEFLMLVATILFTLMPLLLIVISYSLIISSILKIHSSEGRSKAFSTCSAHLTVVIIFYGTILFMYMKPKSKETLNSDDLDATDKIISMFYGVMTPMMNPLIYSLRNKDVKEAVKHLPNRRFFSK
In short: as §1

[7] = molecular target: T7, OR13D1 (Homo sapiens) (UniProt Q8NGV5)
T7 sequence (whole entry): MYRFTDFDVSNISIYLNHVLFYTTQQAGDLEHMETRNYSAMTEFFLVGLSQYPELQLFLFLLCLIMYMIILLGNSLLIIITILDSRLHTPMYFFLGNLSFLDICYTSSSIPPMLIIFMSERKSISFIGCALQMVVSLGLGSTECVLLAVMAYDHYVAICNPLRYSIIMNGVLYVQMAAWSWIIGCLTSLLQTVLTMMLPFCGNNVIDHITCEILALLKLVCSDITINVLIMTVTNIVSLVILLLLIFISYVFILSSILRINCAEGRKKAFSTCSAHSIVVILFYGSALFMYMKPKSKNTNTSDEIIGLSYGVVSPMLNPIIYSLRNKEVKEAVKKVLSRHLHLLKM
In short: as §1

[8] = molecular target: T8, OR13F1 (Homo sapiens) (UniProt Q8NGS4)
T8 sequence (whole entry): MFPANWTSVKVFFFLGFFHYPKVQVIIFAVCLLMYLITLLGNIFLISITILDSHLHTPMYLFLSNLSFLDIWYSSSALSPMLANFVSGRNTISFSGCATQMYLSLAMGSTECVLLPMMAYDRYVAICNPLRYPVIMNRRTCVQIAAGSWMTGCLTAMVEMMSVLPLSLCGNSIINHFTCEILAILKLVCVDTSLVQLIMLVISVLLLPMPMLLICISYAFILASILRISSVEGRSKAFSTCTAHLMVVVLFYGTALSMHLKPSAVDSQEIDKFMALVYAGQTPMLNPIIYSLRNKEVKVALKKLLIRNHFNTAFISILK
In short: as §1

[9] = molecular target: T9, OR13G1 (Homo sapiens) (UniProt Q8NGZ3)
T9 sequence (whole entry): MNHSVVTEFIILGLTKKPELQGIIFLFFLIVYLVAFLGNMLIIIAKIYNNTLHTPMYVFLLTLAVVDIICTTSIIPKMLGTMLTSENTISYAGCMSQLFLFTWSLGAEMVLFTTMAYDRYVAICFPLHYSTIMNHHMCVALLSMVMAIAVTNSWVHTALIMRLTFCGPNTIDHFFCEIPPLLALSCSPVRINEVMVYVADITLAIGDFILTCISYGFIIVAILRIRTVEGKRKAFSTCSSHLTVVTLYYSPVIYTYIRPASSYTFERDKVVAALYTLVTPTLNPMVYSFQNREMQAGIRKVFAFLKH
In short: as §1

Measured: odorant receptor agonist call;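 further: active if original authors judged signal statistically different from baseline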

CCCC(S)CCOC(C)=O (centres undefined)
inactive: all assays above
